Entries after “also recorded” stand apart in the source; their conditions may differ.
Legend:
[1] = system: inflammasomes in monocytes; settings: crystals of uric acid; cited from earlier work
[2] = uric acid administration; ref Scott et al., 2002; cited from earlier work
[3] = EAE induced by adoptive transfer of Th17 lymphocytes, clinical signs; type: in vivo, mouse (C57BL/6J); settings: 2 µg daily for 21 d beginning the day after adoptive transfer; groups of 10 mice
Summary of the method: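 Donor female C57BL/6J mice were immunised s.c. with MOG35-55 in CFA. On day 10, spleen and draining lymph node cells were restimulated for 3 d with 10 µg/ml MOG35-55 plus 10 ng/ml IL-23. Cells (15 × 10^6 per mouse) were given i.p. to 9-wk-old female recipients. PBS served as control. Mice were scored daily on a 0–5 scale, with atypical EAE scored separately.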

[4] = ref Kurnellas et al., 2013; cited from earlier work
Amyloid fibril formation = type: physicochemical; settings: physiological buffers; ThT staining; Fig. S1
Summary of the method: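 Hexapeptide (200 µg in 50 µl) was combined with 100 mM MES pH 7.4 and a 1 M solution at the appropriate pH, then incubated at 37°C. ThT (10 µM solution, pre-addition) was added. Fluorescence was read at 485 nm with excitation at 440 nm. Run in triplicate and repeated twice.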

[5] = system: type 1 IFN (murine IFN-α4, 5, 12, and 13; consensus primers); experiment: Type 1 IFN induced in PBCs of healthy C57BL/6 mice; type: in vivo, mouse (C57BL/6); settings: compared with peptides that readily form fibrils
[6] = Solubility in physiological buffers; type: physicochemical

O=c1[nH]c(=O)c2[nH]c(=O)[nH]c2[nH]1 [uric acid]
endocytosis and inflammasome induction [1]: endocytosed and induce inflammasomes with subsequent secretion of IL-1β by monocytes
therapeutic effect in EAE [2]: therapeutic benefit

SSTNVG [Amylin 28–33]
clinical signs of Th17-induced EAE, 2 µg [3]: therapeutic in Th17-induced EAE
therapeutic effect of polar, nonionizable peptides in active EAE [4]: therapeutic
amyloid fibril formation in vitro (Amyloid fibril formation): do not readily form fibrils in physiological buffers; also recorded: did not form detectable amounts of fibrils in vitro
type 1 IFN production (summary) [5]: stimulated significantly less type 1 IFN production

Ac-VQIVYK-NH2 [Tau 623–628]
solubility in physiological buffers [6]: limited solubility in physiological buffers
